Compounds with a hit are over-represented: about 3.7% of the library has one in this group of screens.
KCNQ1 block = inhibitors of human KCNQ1 potassium channel | P51787 | CHO-K1 KCNQ1, FluxOR thallium flux fluorescence; stronger effect = higher value | 310,000 compounds, 1.3% hits | B-score at 10 µM;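 active means compounds whose thallium flux B-score, printed positive for inhibition, exceeds three library SD while starting fluorescence stays within three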;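 further: channel opened by potassium depolarization with thallium stimulus after 20 min compound exposure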
Kir21 inh = Kir2.1 (mouse) channel inhibition. HEK293-Kir2.1, FluxOR thallium flux fluorescence; stronger effect = lower value. B-score at 10 µM. 310,000 compounds, 0.85% hits;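 active means fluorescence ratio B-score at or below minus 3 SD of library scores, with starting-brightness B-score within 2 SD, cut at about -4.2 in these data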;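 further: channel flux triggered by added potassium and thallium sulfate stimulus; B-score of peak minus minimum fluorescence over baseline after thallium stimulus; more negative B-score means stronger Kir2.1 block with less thallium influx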
KCNQ1 act = potentiates or activates the human KCNQ1 potassium channel. AID 2648. 310,000 compounds, 0.35% hits. P51787. B-score at 10 µM. CHO-K1 KCNQ1, thallium flux FluxOR fluorescence; stronger effect = higher value;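 active means fluorescence ratio B-score, a plate-corrected score, at least three library SD, with initial intensity B-score within 5 SD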
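Assay system: CHO-K1 cells stably expressing KCNQ1; Medium: assay buffer with matched DMSO; Also added: K+/Tl+ depolarizing stimulus; Dosing: single dose; Timing: dye 90 min, compound 20 min, room temperature; Measured by: kinetic FluxOR thallium fluorescence, 10-s 1-Hz baseline, 110-s post-stimulus read; Read-out: peak-minus-minimum fluorescence over initial fluorescence, negative-control normalized, B-scored.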
KCNK9 block = human KCNK9 channel inhibition; Q9NPC2; HEK293 KCNK9, FluxOR thallium flux fluorescence; stronger effect = lower value; B-score at 10 µM; 310,000 compounds, 1.2% hits; AID 488922;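 active means ratio B-score over 3 SD below the library mean, with starting fluorescence within 5 SD of its mean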;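 further: negative B-score means less thallium flux so channel inhibition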
KCNK3 inh = human KCNK3 channel inhibition, primary screen; O14649; CHO-KCNK3 thallium flux, FluxOR fluorescence; stronger effect = lower value; B-score at 10 µM; 340,000 compounds, 0.84% hits; AID 602410;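 active means B-score under library mean minus 4 SD, starting fluorescence ratio at most library mean plus 5 SD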;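 further: more negative B-score means stronger inhibition of thallium flux through KCNK3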
Target sequence (O14649 whole entry, looked up): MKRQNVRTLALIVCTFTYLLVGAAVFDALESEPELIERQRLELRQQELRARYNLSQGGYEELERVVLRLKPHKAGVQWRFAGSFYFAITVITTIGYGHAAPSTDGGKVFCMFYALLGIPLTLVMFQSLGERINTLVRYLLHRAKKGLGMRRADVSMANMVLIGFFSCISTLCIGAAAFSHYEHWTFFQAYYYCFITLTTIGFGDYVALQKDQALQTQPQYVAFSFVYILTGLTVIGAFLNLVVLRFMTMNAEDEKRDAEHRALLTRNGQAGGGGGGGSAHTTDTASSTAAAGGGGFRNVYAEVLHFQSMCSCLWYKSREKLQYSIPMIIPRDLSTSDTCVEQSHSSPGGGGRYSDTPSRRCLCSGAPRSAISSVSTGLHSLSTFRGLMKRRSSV
hERG rescue = compounds protecting human hERG from proarrhythmic drug block | Q12809 | CHO-hERG, FluxOR thallium flux, dofetilide IC70 present | activation (rescue from dofetilide block), less the hit threshold, % at 10 µM | 310,000 compounds, 0.51% hits | AID 1511;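 active means activation above the mean of controls blocked by dofetilide plus 5 SD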;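 further: thallium influx through hERG after potassium depolarization seen as dye fluorescence rise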
KCNK3 inh conf = confirmation of human KCNK3 two-pore domain potassium channel inhibitors; shares compounds with KCNK3 inh; CHO-KCNK3 thallium flux, FluxOR fluorescence; 0% buffer, 100% carvedilol maximal block; ratio percent of control, % at 10 µM; 2,400 compounds, 99% hits;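 active means ratio percent of control, averaged over triplicates, above buffer control mean plus 5 SD, cut at about 64% in these data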;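 further: ratio is the fluorescence rise from min to max over baseline after thallium stimulus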
KCNK3 noninduced = activity in cells without induced KCNK3 expression. AID 651747. 2,400 compounds, 40% hits. shares compounds with KCNK3 inh. thallium flux ratio (lower = more inhibition) at 10 µM. non-induced KCNK3 parental cells, FluxOR thallium flux; stronger effect = lower value;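 active means thallium flux ratio, averaged over three wells, more than 5 SD below the buffer control mean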;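 further: host cells are CHO cells without KCNK3 induction; ratio is peak minus trough fluorescence over baseline then normalized to buffer controls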
Numbers without * were called inactive; i = inactive; . = no result shown.

SMILES	KCNQ1 block	Kir21 inh	KCNQ1 act	KCNK9 block	KCNK3 inh	hERG rescue	KCNK3 inh conf	KCNK3 noninduced
COc1ccccc1CN(C)C(=O)c1cc(-c2cccs2)nc2ccccc12	i	-0.76	i	i	-12.5*	-14.0	119.0*	0.136*
Cc1c(OCC(=O)NC2CC(C)(C)NC(C)(C)C2)ccc2c1oc(=O)c1ccccc12	i	-2.11	i	i	i	-8.6	.	.
O=C1CC2C(CCC23OCCO3)c2ccc3ccccc3c21 (stereo not drawn)	.	.	.	.	i	.	.	.
N#Cc1cnc(NCc2ccc(Cl)cc2Cl)nc1	i	-1.19	i	i	-11.7*	-10.6	107.7*	i
O=C(Cc1ccccc1)c1ccc(O)cc1O	.	.	.	.	i	.	.	.
CCCCN(Cc1ccco1)C(=O)C1CCCN(c2ncnc3c2nc2n3CCCCC2)C1 (stereo not drawn)	i	0.08	i	i	-11.4*	-15.2	97.0*	i
COc1ccccc1-c1cc(C(=O)N/N=C/c2cccs2)c2ccccc2n1	i	-0.4	i	i	-9.43*	-6.5	109.3*	i
Cc1nc2c(-c3ccccc3)c(C)nn2c(C)c1CCC(=O)O	i	-0.25	i	i	i	-5.9	.	.
NC(=O)c1c(NC(=O)CSc2nc3c(c(C(F)(F)F)n2)CCc2ccccc2-3)sc2c1CCCC2	i	0.16	i	i	i	-11.9	.	.
N#C/C(=C/c1ccc(N2CCCC2)c([N+](=O)[O-])c1)c1nc2ccccc2[nH]1	i	-2.22	i	i	i	-18.6	.	.
COc1ccc(OC)c(-c2nn(-c3ccccc3)cc2C(=O)N2CCc3ccccc3C2)c1	.	.	.	.	i	.	.	.
CCOc1nc(SCCOc2ccccc2)nc(N(C)C)n1	i	1.46	i	i	-9.64*	-3.7	98.3*	i
Cn1cccc1-c1nc2ccc(NC(=O)c3ccccc3)cc2[nH]1	i	-1.34	i	i	-11.2*	-18.8	102.7*	i
N#Cc1ccccc1S(=O)(=O)N1CCN(C(=O)Cc2coc3cc(O)ccc23)CC1	.	.	.	.	-12.1*	.	0.0	i
Cc1c(OC(C)C(=O)NCC(O)c2ccccc2)ccc2c3c(c(=O)oc12)CCC3 (stereo not drawn)	i	0.87	i	i	i	-5.2	.	.
CCc1ccc2[nH]c(=O)c(CN(Cc3ccc4c(c3)OCO4)Cc3nnnn3C3CCCC3)cc2c1	i	-0.83	i	i	-8.74*	-4.3	127.7*	0.132*
CCOc1ccccc1/C=N/NC(=O)Cc1csc(Nc2cccc(C(F)(F)F)c2)n1	i	0.53	i	i	-8.75*	-2.7	131.0*	0.146*
O=c1c(-c2ccccc2)c(-c2ccccc2)oc2cc(O)cc(O)c12	13*	-0.81	i	i	-8.98*	-13.9	112.0*	i
Cc1ccc2ccc[n+](Cc3ccccc3)c2c1	i	-0.62	i	i	i	-5.8	.	.
COCCOC(=O)c1c(NC(=O)CN2CCCc3ccccc32)sc(C(N)=O)c1C	i	0.6	i	i	i	-8.0	.	.
CCc1ccc(NC(=O)CSc2nnnn2C)cc1	i	1.17	i	i	i	-4.0	.	.
COc1ccc(CNCC(O)(c2ccccc2)c2ccc(F)cc2)cc1OC (stereo not drawn)	i	0.06	i	i	i	-9.9	.	.
CN1/C(=C\C=O)C(C)(C)c2ccccc21	i	-0.14	i	i	i	-3.4	.	.
Cc1cccc(C(=O)NCCC(=O)N2CCc3ccccc3C2)c1	.	.	.	.	i	.	.	.
COC(=O)C1CCN(C(=O)COC(=O)c2cc(-c3ccccc3)nc3ccc(OC)cc23)CC1	.	.	.	.	-12.2*	.	105.3*	i
SMILES	KCNQ1 block	Kir21 inh	KCNQ1 act	KCNK9 block	KCNK3 inh	hERG rescue	KCNK3 inh conf	KCNK3 noninduced
COCCOCCn1c(/C=C/c2ccccc2)nc2ccccc21	i	-0.22	i	i	-9.23*	-10.0	93.0*	i
CC1(C)Cc2c(sc3nc4n(-c5ccccc5)cnn4c(=O)c23)CO1	i	-0.14	i	i	i	-3.0	.	.
Cc1ccc(C)c(N2CCN(S(=O)(=O)c3ccc4c(c3)NC(=O)CS4)CC2)c1	i	-0.87	i	i	-9.42*	-1.1	85.0*	i
CC(=O)NC(Cc1c[nH]c2ccccc12)C(=O)NCCc1ccccn1 (stereo not drawn)	i	1.79	i	i	i	-5.2	.	.
COC(=O)C1=C(C)NC(=S)NC1c1ccc(-c2cc(Cl)ccc2Cl)o1 (stereo not drawn)	i	-2.92	i	i	-8.94*	-12.6	106.7*	i
COc1ccc(CNCC(O)(c2ccc(Cl)cc2)c2ccc(Cl)cc2)cc1	i	-0.95	i	i	-9.26*	-37.8	131.3*	i
CC1(C(=O)O)CCC(C(=O)Nc2ccc(F)cc2)C1(C)C (stereo not drawn)	i	-1.16	i	i	i	-9.8	.	.
CCCN1C(=O)c2cc(C(=O)NC3CCCCCC3)ccc2C1O (stereo not drawn)	i	1.14	i	i	-17.5*	1.6	82.0*	i
CCOC(=O)c1sc(NC(=O)CSc2n[nH]c(-c3ccncc3)n2)c(C#N)c1C	i	-0.23	i	i	i	1.2	.	.
O=C(O)C(=O)/C(=C\c1cccc2ccccc12)c1ccc2ccccc2n1	i	0.01	i	i	-9.09*	-2.5	137.3*	i
O=C(Nc1cccc(-n2cnnn2)c1)c1cccs1	i	-0.55	i	i	-10.5*	-10.0	79.3*	i
c1ccc(C2=Nc3ccccc3SC2c2nc3ccccc3[nH]2)cc1 (stereo not drawn)	i	-2.27	i	i	.	-9.8	.	.
COc1ccc(N2CCN(c3ccc4nnc(CCC(=O)Nc5ccc(C)cc5)n4n3)CC2)cc1	i	0.12	i	i	i	-11.3	.	.
CN(CCOc1ccc(Cl)cc1)C(=O)c1cc(-c2ccco2)nc2ccccc12	i	0.85	i	i	-10.4*	-32.2	117.3*	0.135*
Cc1cnc(C(=O)OCc2csc(CC(=O)Nc3ccccc3C)n2)cn1	i	1.51	i	i	i	-4.0	.	.
CCOc1ccc(Br)cc1S(=O)(=O)N1CCSC1	i	-4.95*	i	i	-9.03*	-1.4	88.0*	i
Cc1cc(S(=O)(=O)NCC(c2ccc(F)cc2)N2CCN(C)CC2)ccc1F (stereo not drawn)	i	-0.13	i	i	i	-14.3	.	.
COc1ccccc1C(c1nnnn1Cc1ccccc1)N1CCN(c2nc3ccccc3s2)CC1 (stereo not drawn)	i	0.09	i	i	i	-7.2	.	.
Cc1ccc(CSCc2nc3ccccc3[nH]2)cc1	i	-0.6	i	i	i	-3.4	.	.
